Reference: article PMC5970367 (Chembiochem : a European journal of chemical biology, 2017)

Tests used:
[1] = test system: fluorescein-labeled IRES SLIIb; assay: Time-dependent MALDI-TOF mass spectrometry of SLIIb cleavage; type: biochemical, hepatitis C virus; settings: for Initial Rate (%Overhang/min), 2′, 3′-cPO4: overhang 2′,3′-cyclic phosphates; for Initial Rate (%Overhang/min), 2′, 3′-cPO4 / Initial Rate (%Overhang/min), 3′-AL / Initial Rate (%Overhang/min), 3′-OH / Initial Rate (%Overhang/min), 3′-PO4 / Initial Rate (%Overhang/min), 3′-PGA / Initial Rate (%Overhang/min), 3′-PG / Initial Rate (%Overhang/min), 5′-AL / Initial Rate (%Overhang/min), 5′-GemDiol / Initial Rate (%Overhang/min), 5′-OH / Initial Rate (%Overhang/min), 5′-PO4 / Initial Rate (%Overhang/min), 5′-PPA: MALDI-TOF time dependence; for Initial Rate (%Overhang/min), 3′-AL: overhang 3′-aldehyde; for Initial Rate (%Overhang/min), 3′-OH: overhang 3′-hydroxyl; for Initial Rate (%Overhang/min), 3′-PO4: overhang 3′-phosphates; for Initial Rate (%Overhang/min), 3′-PGA: overhang 3′-phosphoglycaldehyde; for Initial Rate (%Overhang/min), 3′-PG: overhang 3′-phosphoglycolate; for Initial Rate (%Overhang/min), 5′-AL: overhang 5′-aldehyde; for Initial Rate (%Overhang/min), 5′-GemDiol: overhang 5′-geminal diol; for Initial Rate (%Overhang/min), 5′-OH: overhang 5′-hydroxyl; for Initial Rate (%Overhang/min), 5′-PO4: overhang 5′-phosphate; for Initial Rate (%Overhang/min), 5′-PPA: overhang 5′-phosphopropenal; for Relative Initial Rate (Normalized Intensity/min × 1000), position A6 / Relative Initial Rate (Normalized Intensity/min × 1000), position A15 / Relative Initial Rate (Normalized Intensity/min × 1000), position A19 / Relative Initial Rate (Normalized Intensity/min × 1000), position A27 / Relative Initial Rate (Normalized Intensity/min × 1000), position A30 / Relative Initial Rate (Normalized Intensity/min × 1000), position C10 / Relative Initial Rate (Normalized Intensity/min × 1000), position C33 / Relative Initial Rate (Normalized Intensity/min × 1000), position G5 / Relative Initial Rate (Normalized Intensity/min × 1000), position G9 / Relative Initial Rate (Normalized Intensity/min × 1000), position G11 / Relative Initial Rate (Normalized Intensity/min × 1000), position G28 / Relative Initial Rate (Normalized Intensity/min × 1000), position U12 / Relative Initial Rate (Normalized Intensity/min × 1000), position U14 / Relative Initial Rate (Normalized Intensity/min × 1000), position U25 / Relative Initial Rate (Normalized Intensity/min × 1000), position U26 / Relative Initial Rate (Normalized Intensity/min × 1000), position U29 / Relative Initial Rate (Normalized Intensity/min × 1000), position U31: 10 μM SLIIb, 10 μM copper-peptide
Outline: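 Reactions contained 10 μM Fl-SLIIb, 10 μM Cu–peptide, 1 mM ascorbate and 1 mM H2O2, and were sampled at 2–180 min. They were quenched on ice, C18-desalted, and analysed by negative-ion reflectron MALDI-TOF (HPA/ammonium citrate matrix, ≥1000 shots). Peaks with m/z >1500 and S/N >5 were assigned against expected product masses. Products were summed per overhang type and expressed as a fraction at each time point. Initial rate was taken from the linear region (first ~40 min).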

[2] = test system: 5′-fluorescein labeled HCV SLIIb; assay: Reaction kinetics via fluorescence; type: biochemical, hepatitis C virus; settings: pseudo Michaelis-Menten, catalytic efficiency
Outline: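 Copper–peptide complexes were formed at 1.1:1 peptide:Cu. Each complex was added to 333 nM 5′-fluorescein-SLIIb with 1 mM ascorbic acid and 1 mM H2O2 in 20 mM HEPES (pH 7.4, 100 mM NaCl) at 25 °C. Fluorescence loss was followed at ex 491/em 518 nm and converted to RNA concentration by a calibration curve. Initial velocities were plotted against catalyst concentration and fit to Michaelis–Menten to give KM and kcat. Values are the mean of ≥3 trials.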

| Substance | Initial Rate (%Overhang/min), 2′, 3′-cPO4 [1] | Initial Rate (%Overhang/min), 3′-AL [1] | Initial Rate (%Overhang/min), 3′-OH [1] | Initial Rate (%Overhang/min), 3′-PO4 [1] | Initial Rate (%Overhang/min), 3′-PGA [1] | Initial Rate (%Overhang/min), 3′-PG [1] | Initial Rate (%Overhang/min), 5′-AL [1] | Initial Rate (%Overhang/min), 5′-GemDiol [1] | Initial Rate (%Overhang/min), 5′-OH [1] | Initial Rate (%Overhang/min), 5′-PO4 [1] | Initial Rate (%Overhang/min), 5′-PPA [1] | Relative Initial Rate (Normalized Intensity/min × 1000), position A6 [1] | Relative Initial Rate (Normalized Intensity/min × 1000), position A15 [1] | Relative Initial Rate (Normalized Intensity/min × 1000), position A19 [1] | Relative Initial Rate (Normalized Intensity/min × 1000), position A27 [1] | Relative Initial Rate (Normalized Intensity/min × 1000), position A30 [1] | Relative Initial Rate (Normalized Intensity/min × 1000), position C10 [1] | Relative Initial Rate (Normalized Intensity/min × 1000), position C33 [1] | Relative Initial Rate (Normalized Intensity/min × 1000), position G5 [1] | kcat/KM [2] | other results |
| --- | --- | --- | --- | --- | --- | --- | --- | --- | --- | --- | --- | --- | --- | --- | --- | --- | --- | --- | --- | --- | --- |
| GGHARFK-Cu [4-Cu] | 0.5 ± 0.1 %Overhang/min | 0.5 ± 0.1 %Overhang/min | 1.2 ± 0.4 %Overhang/min | 0.1 ± 0.1 %Overhang/min | 1.1 ± 0.4 %Overhang/min | 1.5 ± 0.4 %Overhang/min | 0.2 ± 0.1 %Overhang/min | 0.8 ± 0.1 %Overhang/min | 1.1 ± 0.4 %Overhang/min | 0.4 ± 0.1 %Overhang/min | 1.4 ± 0.3 %Overhang/min | - ^a | 14.2 ± 4.6 Normalized Intensity/min × 1000 | 2.9 ± 1.4 Normalized Intensity/min × 1000 | 2.1 ± 0.3 Normalized Intensity/min × 1000 | <1 Normalized Intensity/min × 1000 | - ^a | - ^a | - ^a | 633 M⁻¹ s⁻¹ | Relative Initial Rate (Normalized Intensity/min × 1000), position G9 [1]: 2.0 ± 0.5 Normalized Intensity/min × 1000; Relative Initial Rate (Normalized Intensity/min × 1000), position G11 [1]: - ^a; Relative Initial Rate (Normalized Intensity/min × 1000), position G28 [1]: - ^a; Relative Initial Rate (Normalized Intensity/min × 1000), position U12 [1]: - ^a; Relative Initial Rate (Normalized Intensity/min × 1000), position U14 [1]: - ^a; Relative Initial Rate (Normalized Intensity/min × 1000), position U25 [1]: - ^a; Relative Initial Rate (Normalized Intensity/min × 1000), position U26 [1]: 1.9 ± 0.4 Normalized Intensity/min × 1000; Relative Initial Rate (Normalized Intensity/min × 1000), position U29 [1]: - ^a; Relative Initial Rate (Normalized Intensity/min × 1000), position U31 [1]: 1.4 ± 0.4 Normalized Intensity/min × 1000 |
| GGHDRFK-Cu [9-Cu] |  |  |  |  |  |  |  |  |  |  |  |  |  |  |  |  |  |  |  | 550 M⁻¹ s⁻¹ |  |
| GGHFRFK-Cu [12-Cu] |  |  |  |  |  |  |  |  |  |  |  |  |  |  |  |  |  |  |  | 167 M⁻¹ s⁻¹ |  |
| GGHKFRY-Cu [8-Cu] | 0.1 ± 0.1 %Overhang/min | 0.2 ± 0.1 %Overhang/min | 0.4 ± 0.1 %Overhang/min | 1.3 ± 0.2 %Overhang/min | 0.3 ± 0.1 %Overhang/min | 0.1 ± 0.1 %Overhang/min | 0.9 ± 0.1 %Overhang/min | 0.5 ± 0.1 %Overhang/min | 1.1 ± 0.4 %Overhang/min | 0.7 ± 0.1 %Overhang/min | 0.7 ± 0.1 %Overhang/min | - ^a | - ^a | - ^a | 1.1 ± 0.3 Normalized Intensity/min × 1000 | <1 Normalized Intensity/min × 1000 | - ^a | - ^a | 3.7 ± 1.8 Normalized Intensity/min × 1000 | 120 M⁻¹ s⁻¹ | Relative Initial Rate (Normalized Intensity/min × 1000), position G9 [1]: - ^a; Relative Initial Rate (Normalized Intensity/min × 1000), position G11 [1]: 0.6 ± 0.2 Normalized Intensity/min × 1000; Relative Initial Rate (Normalized Intensity/min × 1000), position G28 [1]: <1 Normalized Intensity/min × 1000; Relative Initial Rate (Normalized Intensity/min × 1000), position U12 [1]: - ^a; Relative Initial Rate (Normalized Intensity/min × 1000), position U14 [1]: - ^a; Relative Initial Rate (Normalized Intensity/min × 1000), position U25 [1]: <1 Normalized Intensity/min × 1000; Relative Initial Rate (Normalized Intensity/min × 1000), position U26 [1]: <1 Normalized Intensity/min × 1000; Relative Initial Rate (Normalized Intensity/min × 1000), position U29 [1]: <1 Normalized Intensity/min × 1000; Relative Initial Rate (Normalized Intensity/min × 1000), position U31 [1]: - ^a |
| GGHNRFK-Cu [10-Cu] |  |  |  |  |  |  |  |  |  |  |  |  |  |  |  |  |  |  |  | 67 M⁻¹ s⁻¹ |  |
| GGHYAFK-Cu [5-Cu] | 0.2 ± 0.1 %Overhang/min | 0.2 ± 0.1 %Overhang/min | 1.2 ± 0.1 %Overhang/min | 0.8 ± 0.1 %Overhang/min | 0.1 ± 0.1 %Overhang/min | 0.1 ± 0.1 %Overhang/min | 1.0 ± 0.2 %Overhang/min | 0.5 ± 0.1 %Overhang/min | 0.6 ± 0.1 %Overhang/min | 1.5 ± 0.6 %Overhang/min | 0.2 ± 0.1 %Overhang/min | - ^a | - ^a | 1.0 ± 0.7 Normalized Intensity/min × 1000 | 1.1 ± 0.3 Normalized Intensity/min × 1000 | - ^a | 1.0 ± 0.2 Normalized Intensity/min × 1000 | <1 Normalized Intensity/min × 1000 | <1 Normalized Intensity/min × 1000 | 300 M⁻¹ s⁻¹ | Relative Initial Rate (Normalized Intensity/min × 1000), position G9 [1]: - ^a; Relative Initial Rate (Normalized Intensity/min × 1000), position G11 [1]: - ^a; Relative Initial Rate (Normalized Intensity/min × 1000), position G28 [1]: - ^a; Relative Initial Rate (Normalized Intensity/min × 1000), position U12 [1]: <1 Normalized Intensity/min × 1000; Relative Initial Rate (Normalized Intensity/min × 1000), position U14 [1]: - ^a; Relative Initial Rate (Normalized Intensity/min × 1000), position U25 [1]: 3.1 ± 0.6 Normalized Intensity/min × 1000; Relative Initial Rate (Normalized Intensity/min × 1000), position U26 [1]: - ^a; Relative Initial Rate (Normalized Intensity/min × 1000), position U29 [1]: - ^a; Relative Initial Rate (Normalized Intensity/min × 1000), position U31 [1]: - ^a |
| GGHYRAK-Cu [6-Cu] | 0.7 ± 0.1 %Overhang/min | 0.8 ± 0.1 %Overhang/min | 0.1 ± 0.1 %Overhang/min | 0.7 ± 0.2 %Overhang/min | 0.6 ± 0.1 %Overhang/min | 1.2 ± 0.1 %Overhang/min | 0.8 ± 0.1 %Overhang/min | 0.9 ± 0.3 %Overhang/min | 1.2 ± 0.3 %Overhang/min | 1.2 ± 0.2 %Overhang/min | 1.9 ± 0.1 %Overhang/min | 1.7 ± 0.5 Normalized Intensity/min × 1000 | <1 Normalized Intensity/min × 1000 | - ^a | - ^a | 2.4 ± 0.3 Normalized Intensity/min × 1000 | - ^a | 1.4 ± 0.5 Normalized Intensity/min × 1000 | - ^a | 17 M⁻¹ s⁻¹ | Relative Initial Rate (Normalized Intensity/min × 1000), position G9 [1]: - ^a; Relative Initial Rate (Normalized Intensity/min × 1000), position G11 [1]: <1 Normalized Intensity/min × 1000; Relative Initial Rate (Normalized Intensity/min × 1000), position G28 [1]: 2.3 ± 1.6 Normalized Intensity/min × 1000; Relative Initial Rate (Normalized Intensity/min × 1000), position U12 [1]: - ^a; Relative Initial Rate (Normalized Intensity/min × 1000), position U14 [1]: <1 Normalized Intensity/min × 1000; Relative Initial Rate (Normalized Intensity/min × 1000), position U25 [1]: - ^a; Relative Initial Rate (Normalized Intensity/min × 1000), position U26 [1]: - ^a; Relative Initial Rate (Normalized Intensity/min × 1000), position U29 [1]: - ^a; Relative Initial Rate (Normalized Intensity/min × 1000), position U31 [1]: - ^a |
